We go through 167 variants from the RNAGym collection of RNA variant scans (doi:10.1126/science.aae0568).

Variants at the floor of the assay were thinned out.

B1: tRNA (parent)
chain: GUUCCGUUGGCGUAAUGGUAACGCGUCUCCCUCCUAAGGAGAAGACUGCGGGUUCGAGUCCCGUACGGAACG

The variants in this data set derive from B1. As to the kind of experiment: yeast fitness relative to wild type (ratio to wild type); higher = fitter; tRNA-Arg(CCU), competitive growth, 37 C, YPD. In outline:
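Variants of the tRNA-Arg(CCU) gene were chemically synthesised with a 3% per-site mutation rate across 69 sites and placed at the native genomic locus in Saccharomyces cerevisiae. Six parallel replicates of the pooled strains were competed in YPD at 37°C for 24 hours, and gene amplicons from the start and end populations were read by 100-nucleotide paired-end sequencing. Darwinian fitness relative to wild type was derived from changes in genotype frequencies. Genotypes required ≥ 100 starting reads, and estimates < 0.5 were set to 0.5.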
With C4G C5G G9A C49A, the yeast fitness turned out to be 0.739.
For U47A G48C the value was 0.82; for A14C G18A A42G G44A C66G, not above 0.5; for C11G C24G C27G G48C, not above 0.5.
For U16A A42U G56A G58A the value was 0.817; for C61U A70G, 0.979; for A14U U32C A37G C49U, not above 0.5.
For A21G C29U A45U G67U the value was not above 0.5.
For C5A A15G C33U G44C, the yeast fitness is not above 0.5.
For G6C C22U A65G C66G G68C the value was not above 0.5.
For C5U A14G U28C the value was 0.562; for G9A U13C C29G A69U, 0.53.
For G6C C11G G41A A42C G50C A70G the value was not above 0.5.
For the variant G17A C30A C60G C62A, the yeast fitness was not above 0.5.
For A20G A45U G48A C55A the value was not above 0.5; for U3G U8A C24A A70G, not above 0.5.
For G10C G12C C33U U35G, the yeast fitness was found to be 0.614.
For A20G G25C U35C G58C the value was not above 0.5; for C4U A65C A70G, 0.75; for U2C C29A U53C C62A G67A, not above 0.5.
For G6C C24A A70C the value was not above 0.5; for U2A C5G C24U C30G C49G C61G, not above 0.5.
U2G U47C: the yeast fitness was 0.992.
For A15G C24G A65C the value was not above 0.5; for A20C C49U A70G, 0.748; for U7A G12C C34U, not above 0.5.
For A14C G63C the value was 0.535.
For C5G C62G the value was 0.791; for A37U A43C U53A U54C, not above 0.5.
As to U7G C11G C34U G41A G67U, the yeast fitness is not above 0.5.
For the variant C30U C33A G50C C55G, the yeast fitness was not above 0.5.
For U2C C31G G58A C61G U64G A69C the value was not above 0.5; for G12A C24U, 0.697.
For G12A U28C C31U G52A G56C the value was not above 0.5; for C22U U32C C33G C55G, not above 0.5; for U26C C46A C61U G67A, not above 0.5.
For U16A G25C C46G the value was 1.07; for U2C U19G, 0.867.
For the variant C4G A15U G18C G23C C24G G56C A70G, the yeast fitness was found to be 0.586.
For G25C C31U U32A C55A A69U the value was not above 0.5.
For C5U U8C A43U the value was 0.703.
For A14U A21G C61G A70U the value was not above 0.5; for G6A C11A A36C C61G C62A A69C, not above 0.5; for C27G A36G A40G A69C, not above 0.5.
As to G12A A40C U59G A65G, the yeast fitness was not above 0.5.
For A20G C27U A57C the value was not above 0.5; for U13A U28C C60G C66G, 0.6; for U28G G41C, 0.551.
For U32C A45C the value was 0.864.
For G17C A20U C33G the value was not above 0.5.
In the case of C4A C22A G44C, the yeast fitness was not above 0.5.
For U3C G44C U59A the value was not above 0.5.
For C29U A70U the value was 0.827; for G39A U47A, 0.89.
For G23A C61G the value was 0.714.
In the case of C4U A15G A65U, the yeast fitness is 0.69.
Consider U16C C22U G25A C31G G52A, for which the yeast fitness came out at 0.589.
For C31U A43C the value was 1.17; for U2C U32A C46U, 0.603.
As to C11U G25A C29A A42C A45G, the yeast fitness was not above 0.5.
For A15C C33U C61G the value was not above 0.5.
For C27U C66G G67C the value was not above 0.5.
For C4G G17A C30U the value was not above 0.5.
In the case of U7C C24A C29G, the yeast fitness was 0.594.
For A36G U64A G67C the value was not above 0.5.
Regarding U8C A20G, the yeast fitness was found to be 0.941.
Regarding G6C G17A C30U A42C, the yeast fitness is 0.63.
For G23A U32C A42G U54G C62U the value was not above 0.5; for C4U A15C C55U G63C, not above 0.5; for C5G A15G U16A A20G U28A C30A C33A A36U, 0.553.
Consider C4G C11U A14G, for which the yeast fitness came out at 0.556.
For C11G C22U A40G C55G C61G the value was not above 0.5.
For G17C U26C U28C C29G A42C G51A the value was not above 0.5.
Take U7A A37U C62A: the yeast fitness is 0.571.
For C29U A40G U47A C61U C62A A70G the value was not above 0.5.
For C27G G39A C46U G68A the value was not above 0.5; for G48C C61A A65U, 0.687; for C5G G12C A20U C24G C33A C46A C55A, not above 0.5.
For A20G U28G A57U C62U, the yeast fitness is not above 0.5.
For G9U A65U the value was 0.639; for U8C U16C A70U, 0.577; for G18C C49G A65U, 0.66.
In the case of C34A A37U A69C, the yeast fitness was not above 0.5.
For C22G G23A the value was 0.644; for A20G A21U C31U A45C C49U A65C, not above 0.5; for U16C A37C C55G A69U, not above 0.5.
For C11U C31U G51C the value was not above 0.5.
With G48A C61A, the yeast fitness came out at 0.682.
For C5A C30U G68A the value was not above 0.5; for G6C C11U A45U, 0.559.
For G6A A15G C46A A69U the value was not above 0.5.
As for U7C A14U G25C G39U C62G A65U, the yeast fitness is not above 0.5.
For the variant U19C G25C A37G, the yeast fitness was 0.6.
For G44U C55G the value was not above 0.5; for C33U A36G, 0.662; for G6A A45G A65U, 0.771.
For U2A C29A A45U G67C the value was not above 0.5.
For C4A G18A C29U C66A the value was not above 0.5.
Take G6C U47A G51C: the yeast fitness amounted to 0.525.
For G18C A21U C30G A69C the value was 0.555.
In the case of U7G C11G A21G C34U G41A, the yeast fitness was not above 0.5.
For G9C C22G C30A A42U U59C the value was not above 0.5.
For U3A G9C A20C A21C G25A G56A U64C the value was 0.73; for U26A G41U C55U, not above 0.5; for C31G C33G G39C, 0.508.
For U19G A21U C33A C49A the value was not above 0.5.
C27G G50A C55G C62G G67U: the yeast fitness is not above 0.5.
For G17C C27A the value was 0.674.
As for A14G U59C, the yeast fitness was 0.923.
Turning to C5G U7A A15C U28A, the yeast fitness was not above 0.5.
For U16A C30G G50A A70G the value was not above 0.5; for C4A G17C A36U G39A A42C G50U G63A, 0.589; for U28A C49U U54G C62U, not above 0.5.
As for C24G C49U G51A C61A A69U, the yeast fitness is not above 0.5.
For C5U U7C G52C A57U C62U C66G the value was not above 0.5.
In the case of A42G A65C, the yeast fitness worked out at 0.755.
For C5G G12A A36U A42U U59C the value was not above 0.5.
For C5A C55U G63A G67C the value was not above 0.5.
As to A14U A21U G58C, the yeast fitness was not above 0.5.
For G10A A15C A45C C49G the value was 0.553; for G10A A36C A43U, 0.573.
For A15C A43G C46A A70C the value was not above 0.5.
For C5G U7C C49U the value was 0.524; for U2G C55U, 0.667; for U3A C62U, 0.961.
For the variant G17A A43G A45G G48A C62G, the yeast fitness is not above 0.5.
For G44C U47C, the yeast fitness turned out to be 0.822.
For C5U A40C G48A the value was 0.592.
For the variant A15U U19C C31A G41C, the yeast fitness stood at 0.596.
For A15G A43U the value was 0.925; for C30A G50A A69C, 0.675.
For G10C C34U A40C the value was 0.667; for U35A C60U, not above 0.5.
For C24U U59A C66U the value was 0.565; for G10C C27U A65C, 0.552.
Regarding A43U C49A C66U A70U, the yeast fitness was 0.529.
For U16A C61G the value was 0.631.
For G6A A15C A20U C29U the value was not above 0.5; for U47C G63C, 0.769.
For C22G C27A C46U the value was 0.539; for G9A G25A C49U, 0.773; for U3C G9A A14G C66U, not above 0.5.
Consider A14U A43G C55G, for which the yeast fitness was not above 0.5.
For G44A C61U the value was 1.04.
For A42U A70C the value was 1.01; for G6A C22A C31U G68C, 0.709; for G6A U35G C55A, 0.643.
For A40G C62G the value was 0.719; for C4G U8A G12A A42G G44A U64C, not above 0.5; for C11U A65G, 0.935.
C33U A43C G48A G63C: the yeast fitness is not above 0.5.
For U3G U53A the value was 0.662; for C11G C24U A42G A65G, not above 0.5; for U16C C49G, 0.909.
For U13A A14G C30G the value was not above 0.5; for G17A C30A A36C, not above 0.5.
For G25A A36U C49U the value was 0.545.
Regarding C5G U8C A21C C33U U59G, the yeast fitness is not above 0.5.
For G6A C11A C66A the value was not above 0.5; for G23A A40U C49U C60A G63A, not above 0.5.
For A43C G51A the value was 0.809.
In the case of U8G A14U G50A, the yeast fitness was not above 0.5.
For U16G C31U G58A the value was 0.633; for C31U A37G U54A, not above 0.5.
A21C C27U G41A: the yeast fitness was 0.966.
For C31U A37G A45C A70C the value was not above 0.5.
For C24G C30G A70G the value was 0.638.
